Only some compounds are listed: those with a hit (about 12% of all), similar ones and a draw of the others.
KCC2 mod = modulates chloride dependent transport by human KCC2 | KCC2 cells, thallium flux FluoZin-2 fluorescence | B-score of Tl+ flux slope (higher = more flux/activation; lower = inhibition) at 10 µM | actives 2.2% (n = 190,000);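 active = thallium flux slope and its plate-corrected score both differing from the plate sample mean at a set confidence after two filtering rounds, in either direction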;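 note: slope of fluorescence scaled to starting intensity during 10 to 20 s after thallium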
ROMK primary = modulates human ROMK potassium channel activity | P48048 | Tet-inducible ROMK, thallium flux fluorescence; actives lie on both sides | B-score at 10 µM | actives 2% (n = 130,000);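 active = signal ratio slope over the read window, or its plate-corrected B-score, at least 3 SD from the plate mean, either direction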;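 note: B-score of the F/F0 ratio slope over 7 to 12 s after thallium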
Target sequence (P48048 whole entry, looked up): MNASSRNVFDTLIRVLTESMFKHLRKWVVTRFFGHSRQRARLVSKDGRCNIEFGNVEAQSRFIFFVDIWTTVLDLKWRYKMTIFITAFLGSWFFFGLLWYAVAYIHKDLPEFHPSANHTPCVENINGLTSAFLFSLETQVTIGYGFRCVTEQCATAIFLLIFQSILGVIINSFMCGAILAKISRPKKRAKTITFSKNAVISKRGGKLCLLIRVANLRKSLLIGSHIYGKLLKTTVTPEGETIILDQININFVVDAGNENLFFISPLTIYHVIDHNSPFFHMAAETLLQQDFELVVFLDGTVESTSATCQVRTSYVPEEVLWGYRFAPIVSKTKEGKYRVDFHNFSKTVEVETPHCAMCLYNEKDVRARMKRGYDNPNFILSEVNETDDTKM
Diaphorase act = diaphorase activation or chemical reduction counter-screen | Diaphorase/resazurin coupled assay, resorufin fluorescence, 16 min; active compounds read high; 1 = vehicle wells, 0 = NADH-free wells | activation factor at 20 µM | actives 0.005% (n = 190,000) | AID 1229;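 active = diaphorase activity raised at least twofold by the compound at 20 µM; inactive = activation factor below 2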
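Material: Clostridium kluyveri diaphorase, purified enzyme; Quantity: enzyme 0.07 U/mL final; Medium: HEPES pH 7.4 buffer with MgCl2 and Tween 20; Dosing: single compound dose of 20 µM, 1% DMSO final; Schedule: 16 min reaction at room temperature; Measured by: red resorufin fluorescence at 544/590 nm excitation/emission.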
Diaphorase inh = counter-screen for diaphorase-based assays: diaphorase inhibitors and chemical oxidizers; AID 1217; diaphorase resazurin-to-resorufin fluorescence, NADH, 16 min; bacterial (C. kluyveri) enzyme, not human; actives 0.69% (n = 190,000); inhibition, % at 20 µM;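 active = primary screen inhibition at 20 µM above a set limit, cut at about 50% in these data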;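 note: plate controls were DMSO with full reaction for no effect and wells lacking NADH for full effect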
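Test system: diaphorase enzyme from Clostridium kluyveri; amount: diaphorase at 0.14 U/mL in enzyme working solution; detection: fluorescence of resorufin formed from resazurin, Ex 544/Em 590 nm; times: reaction incubation of 16 min at room temperature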
WT yeast gro inh = growth inhibition of WT yeast, mitochondrial fusion screen; actives 2.1% (n = 190,000); AID 1362; inhibition, % at 10 µM; mitochondrial fusion phenotypic screen, WT strain; in the data active = inhibition above about 58%; tested in S. cerevisiae
L major viab = reduces viability of Leishmania major promastigotes; resazurin fluorescence viability; inhibition, % at 10 µM; actives 9% (n = 200,000); AID 1063; in the data active = inhibition above about 50%;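 note: promastigotes grown with compound for 44 hours at 28 °C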
Active calls of the source: *; i = inactive; . = no result given.

SMILES	KCC2 mod	ROMK primary	Diaphorase act	Diaphorase inh	WT yeast gro inh	L major viab
Cc1cc(C)cc(N(C(=O)CCC(=O)Nc2cc(C)on2)C(C(=O)NC2CCCC2)c2ccco2)c1 (configuration not stated)	0.42	-1.43	1	3.9	-5.5	88.5*
COC(=O)[C@H](Cc1ccccc1)NC(=O)Nc1ccc(C)cc1	.	.	0.9	11.3	3.5	-1.7
CC[n+]1c(/C=C/c2c[nH]c3ccccc23)ccc2cc(C)ccc21	i	.	1	3.2	76.5*	100.4*
COc1cc(OC)cc(C(=O)NCC(=O)OCC(=O)C(C)(C)C)c1	0.437	1.15	0.9	5.5	5.3	-5.2
COCCN(C(=O)C(C)C)c1nnc(-c2ccc(C)cc2)s1	-0.355	.	1	3.4	-9.3	4.1
Cc1c(C=O)c(C=O)c(C)n1Cc1ccccc1	.	.	0.9	5.7	-7.8	3.6
Cc1ccccc1NC(=S)NC1CC2CCC(C1)N2Cc1ccco1 (configuration not stated)	1.02	.	0.9	14.8	8.8	60.4*
Cc1cc(C)c2[nH]c(=O)c(CN(Cc3ccco3)C(=S)NCC3CCCO3)cc2c1 (configuration not stated)	1.4	-0.642	0.8	15.6	-7.6	87.9*
COC(=O)C1CCN(C2=C(NS(=O)(=O)c3ccc(Cl)cc3)C(=O)c3ccccc3C2=O)CC1	0.0173	.	.	.	.	.
COc1cc2c3c(c1)/C(=C1/SC(NC(C)=O)=NC1=O)C(=O)N3C(C)(C)C=C2C	0.202	0.321	0.8	21.6	19.1	-7.1
COCCN(C(=S)Nc1c(C)cccc1C)C(C)c1cccnc1 (configuration not stated)	1.13	1.77	0.8	15.0	-12.9	27.2
O=C(N/N=C(\CC(=O)c1cccs1)C(F)(F)F)c1ccncc1	1.16	.	.	.	.	.
CCN(CC)S(=O)(=O)c1cc(NC(=O)C(C)N2CCN(c3ccccn3)CC2)ccc1C (configuration not stated)	-0.00891	1.1	0.9	12.3	-19.0	11.3
CCOc1ccc(Cl)cc1S(=O)(=O)N1CCN(c2ccc(C)c(C)c2)CC1	-0.0699	-0.709	0.7	28.0	27.8	89.0*
CNC(=S)NNC(=O)c1cn(C)nc1C	-0.264	-0.105	1	-0.6	-4.2	-2.3
O=C(COc1ccccc1)Nc1nc(-c2ccc(S(=O)(=O)N3CCOCC3)cc2)cs1	0.729	.	0.7	26.9	25.4	14.9
COc1ccc(CN2CCCC(CNC(=O)c3ccc(F)cc3)C2)c(F)c1 (configuration not stated)	0.0209	-0.371	1.2	-19.5	-0.4	88.7*
CCCC[C@@H]1C[C@H]1[C@@H](NC(=O)c1ccco1)c1ccc(Cl)cc1	-1.51	-0.95	0.8	16.0	73.4*	1.1
CC(C)N1CSC(=S)N(Cc2ccccc2)C1	-0.784	0.0104	1	3.8	23.4	74.8*
CN1C2C=C3C(C#N)=C(N)C(C#N)(C#N)[C@H](c4c(F)cccc4F)[C@H]3C1CC2 (some centres not stated)	-0.00565	.	0.8	15.7	0.7	19.0
O=C(NCc1cccnc1)c1sc2cc(Cl)ccc2c1Cl	-1.12	.	1	0.7	1.7	81.5*
Cc1nn(C(=O)c2ccco2)c(C)c1Sc1ccc(Br)cc1	-1.04	0.0301	0.8	17.0	1.3	-5.0
COc1ccc(-c2noc(-c3ccccc3C(=O)N3CCOCC3)n2)cc1	0.0441	.	0.8	17.3	6.7	-3.3
Cc1cccc(-n2c(SCc3ccc(C#N)cc3)nnc2-c2c[nH]c3ccccc23)c1	-0.21	0.405	0.8	23.0	10.7	97.8*
CSc1ccc(CNc2ccc(Cl)cc2)cc1	0.489	.	0.9	14.9	-2.6	99.9*
SMILES	KCC2 mod	ROMK primary	Diaphorase act	Diaphorase inh	WT yeast gro inh	L major viab
O=C(N/N=C/c1ccc[nH]1)c1ccc(O)cc1	0.611	0.763	0.7	34.0	-11.1	-6.0
N#C/C(=C\C1=C(N2CCOCC2)C(=C\c2ccc(Cl)cc2)/CC1)C(=O)Nc1ccccc1F	0.362	-1.93	1	0.1	-8.8	12.7
Cc1cccc(C2CC(c3ccc(Cl)cc3)Nc3nc(N)nn32)c1 (configuration not stated)	-0.219	.	0.9	8.0	5.5	64.3*
Cc1c(NC(=O)C(C)n2cc([N+](=O)[O-])cn2)c(=O)n(-c2ccccc2)n1C (configuration not stated)	-0.0954	-0.305	1.1	-10.8	1.1	-4.4
C/C(=N/NC(=O)CNC(=O)/C=C/c1ccco1)c1ccc(Cl)cc1	-1.76	-0.38	1	2.6	-2.3	-4.8
Cc1c(NC(=O)c2ccc(CN3CCc4ccccc4C3)cc2)c(=O)n(-c2ccccc2)n1C	0.445	.	0.9	7.5	8.7	0.4
CCc1cc2c(C)cc(=O)oc2cc1OC(=O)C1CCCN1C(=O)OC(C)(C)C (configuration not stated)	-0.577	-2.25	0.8	25.0	-5.3	89.3*
Cn1c(-c2c(N)n(-c3ccccc3)c3nc4ccccc4nc23)nc2ccccc21	-0.753	.	0.9	7.8	58.9*	75.3*
Cc1ccc(N(C(=O)CCl)C(C(=O)NC2CCCCC2)c2cccnc2)cc1C (configuration not stated)	0.223	-3.49	1	0.0	-13.0	100.4*
COc1ccc(NC(=O)CC2C(=O)N(CCc3ccccc3)C(=S)N2Cc2cccnc2)cc1 (configuration not stated)	.	.	0.8	20.9	3.1	84.9*
O=C1C2C3c4ccccc4C(c4ccccc43)C2C(=O)N1/N=C/c1cccc(O)c1 (configuration not stated)	1.01	-0.222	0.8	24.9	5.7	97.0*
Cc1ccc(CN2CCN(/N=C/c3ccc(C(F)(F)F)cc3)CC2)c(C)c1	1.44	0.00367	0.8	19.1	64.0*	13.6
O=C1CCCS(=O)(=O)c2ccccc21	1.29	.	1	3.0	0.4	-0.1
Cc1cc(NC(=O)c2ccccc2Cl)no1	-0.0342	.	0.9	12.3	12.5	-3.5
O=C(Cn1nnc2ccccc21)OCC(=O)c1ccc(Cl)cc1	-0.431	.	.	.	.	.
S=C(NCc1ccncc1)NC1CCCCC1	-0.445	.	0.9	10.9	6.0	-3.0
COc1cc(NC(=O)c2ccccc2-c2ccccc2)cc(OC)c1	-1.16	0.837	0.9	6.8	-5.8	2.1
COc1ccc2nc(Nc3nc4cc5c(cc4s3)OCO5)sc2c1	0.958	-0.197	1	-2.7	17.4	55.3*
CSc1ccc(CN2CCN(C(=O)c3ccncc3)CC2)cc1	-0.16	0.344	0.9	8.0	15.0	73.8*
CCn1cc(CN2CCCC(CO)(Cc3cccc(Cl)c3)C2)cn1 (configuration not stated)	-0.00189	-0.784	0.9	11.3	-3.4	92.5*
O=C(CCSCc1ccccc1Cl)N1CCN(c2cccc(Cl)c2)CC1	0.451	.	0.9	5.4	60.7*	68.5*
Cc1ccc(S(=O)(=O)CCSc2n[nH]c(=O)n2-c2ccc3c(c2)OCCO3)cc1	-0.186	-0.272	.	.	.	.
